Test: Toxicity liver stage against HepG2, at 10uM
Type: cell-based
Design: test concentration 10 uM, cell line HepG2-A16-CD81EGFP
Conditions: human, HepG2-A16-CD81EGFP cells; read-out: INHIBITION
Outline: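 Uninfected HepG2-A16-CD81EGFP cells, 3 × 10^3 per well, 1536-well, plated on prespotted compound at 10 μM final, parasite-free screening media added to match infected plates; puromycin 10 μM positive, DMSO 0.5% negative; run in parallel with 48 h PbLuc assay at 37 °C, 5% CO2; viability by CellTiter-Glo luminescence, normalized to controls.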

SMILES | cytotoxicity at 10 µM
O=C(Cc1ccc2c(c1)OCCO2)N1CCCC(n2cncn2)C1 (configuration not stated) | -7.85%
Cc1ccc(-c2cn3c(n2)CO[C@@H](CNCc2cnn(C)c2)C3)cc1 | -1.23%
Cn1cc(CN2CC[C@H]3O[C@H](C(=O)Nc4cnccn4)CC[C@H]32)cn1 | -135%
CN1CCO[C@H]2CN(C(=O)c3ccncc3F)C[C@H]21 | -141%
CN1C(=O)CC(C(=O)O)C12CCN(c1ccc3cccc(Cl)c3n1)CC2 (configuration not stated) | 2.1%
CCCN(Cc1cnn(C)c1)S(=O)(=O)c1cccc(F)c1C#N | -9.04%
CN(Cc1nnc(C2CC2)o1)C1CCCN(c2cccnn2)C1 (configuration not stated) | -10.7%
CCOC(=O)c1ccc(NC(=O)c2c(O)nc3c(c2O)CCCC3)cc1 | 8.46%
CCc1nnc2n1CCN(CC(O)CN1CCC(C)CC1)C2 (configuration not stated) | -7.37%
CC(C)N(C(=O)CN(C)C1CCc2ccccc21)C(C)C (configuration not stated) | -9.3%
Cc1ccc(OCCC(=O)N(C)CCC#N)cc1C | 6.5%
COC(=O)[C@@H]1CN(S(=O)(=O)c2ccccc2)CCN1S(C)(=O)=O | 0.471%
CC(C)N1CC[C@H]2[C@H](C[C@@H](Cn3cncn3)N2c2nccs2)C1 | 4.68%
O=C(Nc1ccc(F)cc1)N(CCC(F)(F)F)C[C@H](O)CO | -7.8%
Cc1ccc(NC2CCN(C(=O)CCc3ccncc3)CC2)nn1 | -9.43%
CC(C)c1noc(C(C)N2CCN(CCN3CCCC3=O)CC2)n1 (configuration not stated) | -10.6%
COc1ccc(CC(=O)N2CCCC(n3nc(C)cc3C)C2)cc1 (configuration not stated) | 0.471%
CC(C(=O)NCCCN1CCCCCC1=O)n1cncn1 (configuration not stated) | -20.9%
COCCCN1C(=O)CC[C@H]2CN(c3nc4ccccc4s3)CC[C@H]21 | -9.59%
CC1CN(c2ncnc3sccc23)CCN1c1nccs1 (configuration not stated) | 32.1%
COCC(=O)NC(Cc1cc(N(C)C)nc(C2CC2)n1)c1ccccc1 (configuration not stated) | 3.03%
c1ccc(CCCN2CCCN(c3ncnc4[nH]ccc34)CC2)cc1 | -5.86%
COc1ccccc1CNC(Cc1cccs1)c1nc(C)c(C)s1 (configuration not stated) | 3.89%

SMILES | cytotoxicity at 10 µM
Cc1nnc(C[C@@H]2COC[C@H]3CN(C(=O)c4ccco4)C[C@@H]23)o1 | -8.75%
Cn1ccnc1-c1ccc(NC[C@H]2CCc3ccccc3O2)nn1 | -5.71%
CN1CCCCC1c1ncc2c(n1)CCN(CCCc1ccccc1)C2 (configuration not stated) | -30.5%
O=C(NCCn1ccnc1)c1csc2c1CCCC2 | -1.34%
COC(=O)CC1C(=O)NCCN1c1nc2c(s1)c(C)nn2C (configuration not stated) | -7.36%
COc1ccc(C(C)Nc2ncc(C(N)=O)cc2Cl)cc1OC (configuration not stated) | 3.54%
CC(NCCn1cccn1)c1ccc(F)cc1F (configuration not stated) | 1.99%
Cc1ccc(N2CCN(C(=O)COc3nccc(C)n3)CC2)nn1 | -25.1%
FC(F)(F)CCc1ccnc(NC2CCC(n3cnnc3)CC2)n1 (configuration not stated) | -6.71%
COCCC(=O)N1CC[C@@H](N(C)C)[C@@H]1Cc1ccccc1 | -5.05%
O=C(c1n[nH]c(=O)c2ccccc12)N1CCC(O)(CN2CCOCC2)C1 (configuration not stated) | -1.39%
O=C(c1ccc(C(F)(F)F)cc1)C1CCCN(C(=O)Cn2cnnn2)C1 (configuration not stated) | -5.34%
CC(=O)N1CCC(CSCc2ccco2)CC1 | 9.77%
CC(C)c1nn(C)c(N(C)C)c1CNC1CCC(O)CC1 (configuration not stated) | 1.63%
O=C(Cc1ccc2c(c1)CCCC2)NCCNc1cnccn1 | -0.882%
CC(NC(=O)NCC1(c2ccccc2)CCC1)c1nncn1C (configuration not stated) | -10.4%
Cc1nccc(NCc2cncc3c2CCN(CC2CC2)C3)n1 | -92.4%
Cc1ccoc1C(=O)N1CCn2nnc(COc3cccnc3)c2C1 | -82.5%
CC(C)(C)c1oc(C(N)=O)cc1CN1CCOC(C(F)(F)F)C1 (configuration not stated) | -4.81%
Cc1cc(C(NC(=O)CNS(C)(=O)=O)C(C)C)c(C)s1 (configuration not stated) | 5.2%
COc1ccc2c(c1)OCC(CNC(=O)c1cnc(O)cn1)C2 (configuration not stated) | -1.09%
CN1CCNC(Cc2ccc(-c3cccs3)cc2)C1=O (configuration not stated) | -29.3%
CC(=O)N1CCN(CC(=O)N2CCN(c3cccc(C)c3)CC2)CC1 | -3.83%

SMILES | cytotoxicity at 10 µM
CS(=O)(=O)N1CCC(NC(=O)COc2ccc(Cl)cc2)CC1 | -4.05%
CN(C)CCOCC1CN(CCN(C)C)Cc2ccnn2C1 (configuration not stated) | 0.656%
Cc1ccc(CN(Cc2ncc[nH]2)C2CC(C)(C)NC(C)(C)C2)o1 | -15.2%
FC(F)CNc1cnc(C2CCCN2)cn1 (configuration not stated) | 0.865%
CCn1cc(CN2CCC(c3ccncc3)CC2)cc1C#N | -5.38%
CC1N(C)C(=O)COC12CCN(Cc1nccs1)CC2 (configuration not stated) | -124%
Cc1nc(CN2CCO[C@@H]3CN(C(=O)CN(C)C)CC[C@@H]3C2)cs1 | -0.587%
Fc1ccc(Nc2ccc(C3CCN(Cc4ncc[nH]4)CC3)nc2)nc1 | -1.85%
Cn1cc(CCCNC(=O)NC2CCN(CC(F)(F)F)C2=O)cn1 (configuration not stated) | 6.51%
CN(Cc1cccc(C(F)(F)F)c1)Cc1nc(-c2cnccn2)no1 | 1.35%
COc1ccc2cc(C3CN(C(=O)C4CCOCC4)CCO3)ccc2c1 (configuration not stated) | -8.68%
CC1Cc2ccccc2N1Cc1occc1C(=O)O (configuration not stated) | 0.995%
CCn1c(CN(C)C)nnc1C1CCN(Cc2ccc(Cl)c(F)c2)CC1 | 3.73%
O=C(NCC1CCCCC1)c1nnn(-c2ccc(Br)cc2)n1 | -0.895%
Cc1nc(C2CN(Cc3ccc(F)cc3Br)CCO2)no1 (configuration not stated) | -4.75%
COc1ccc(-c2nc(C(=O)NCC3CCOC3)cs2)cc1OC (configuration not stated) | 2.39%
COc1ccc(N(Cc2ccco2)C(=O)C2CCCO2)cc1F (configuration not stated) | -3.51%
NC(=O)N1CCCC(C(=O)NCc2ccccc2OC(F)(F)F)C1 (configuration not stated) | 1.01%
CCc1ccsc1C(=O)N1CCN(CC(C)(C)O)CC1 | -13.1%
CCC(=O)Nc1nnc2n(Cc3cccc(OC)c3)[nH]c(C)c1-2 | -9.24%
O=C1CC2(CCN(Cc3ncc[nH]3)CC2)CN1Cc1ccc(Cl)cc1 | 5.85%
COc1c(F)cc(F)cc1-c1nc2c([nH]1)CCNC2 | 3.94%
Cc1cc(C)nc(N(C)CCN(C)C2CCCC2)n1 | -5.88%

SMILES | cytotoxicity at 10 µM
CN1CCC(N(Cc2ccco2)S(=O)(=O)c2ccc(Br)cc2Cl)CC1 | -12.8%
Cc1cc(CN(C)C(=O)CN2CCCC2=O)no1 | 3.05%
CN(Cc1nnc(C2CC2)n1C)C1CCN(Cc2ccccc2F)C1 (configuration not stated) | -15.1%
CC(C)NC(=O)CN(C)C(=O)c1csc(Cc2ccccc2F)n1 | 3.24%
CCNC(=O)N(C)C(c1cccc(F)c1)c1ccccn1 (configuration not stated) | -11.6%
CC(NC(=O)c1cc2n(n1)CCCN(C(C)C)C2)c1cn2ccsc2n1 (configuration not stated) | -3.39%
O=C(N1CCCC1)N1CC[C@H]2[C@H]1CCN2c1ncccn1 | -1.19%
Cc1cc(C2CCCN2C(=O)Nc2cn[nH]c2)on1 (configuration not stated) | 1.24%
Cc1ccsc1CN1C[C@@H]2COC[C@]2(CNC(=O)c2ccco2)C1 | -95.5%
COCCNC(C)c1ccc(-c2cccnc2)cc1 (configuration not stated) | 2.7%
Cn1ccnc1CN1CCN(Cc2ccccc2C#N)CC1 | -3.83%
Fc1ccccc1CC1CCN(Cc2nccs2)CC1 | -6.92%
Cc1ccc(N(C)S(=O)(=O)c2cc(C(=O)O)cs2)c(C)c1 | 1.82%
COCC1CC2(CCN(Cc3nccn3C)CC2)CN1c1ncccn1 (configuration not stated) | 5.1%
Cc1cnn(C2CCCN(C(=O)c3cc(-c4ccco4)[nH]n3)C2)c1 (configuration not stated) | -9.48%
Cc1nc(C2CCN(C(=O)c3ccn(C)n3)CC2)c2sccn12 | -4.66%
O=S(=O)(C1CC1)N1CCC2(CC1)COC(COc1cccnc1)C2 (configuration not stated) | 9.49%
CC(=O)N1CCSCC1c1ccc(C)o1 (configuration not stated) | -0.872%
CC(=O)NCC1CCC2(CCN(c3ncc(C)cn3)CC2)O1 (configuration not stated) | -3.09%
O=C(Nc1ccc(F)cc1F)N(CCC(F)(F)F)C[C@H](O)CO | -7.64%
NC(CC1CCCCC1)c1ccccc1 (configuration not stated) | -4.8%
O=C(NCC1CC1)C1CN(Cc2cccs2)Cc2ccnn2C1 (configuration not stated) | -3.94%
CC(=O)N1CCC(c2nc3ccc(NC4CCC4)cn3n2)CC1 | -107%

SMILES | cytotoxicity at 10 µM
c1cncc(OC[C@]23COC[C@H]2CN(C2CCC2)C3)c1 | 4.64%
Cc1nc(CN2CCCN(C(=O)c3ccn(C)c(=O)c3)CC2)cs1 | -12.7%
CC(O)CN1CCC(CNCc2ccc(C(N)=O)cc2)CC1 (configuration not stated) | -9.83%
CN(C)c1cncc(C2CCN(CCO)CC2)n1 | 3.29%
Cc1cnn(CC2CCCCN2Cc2nnsc2Cl)c1 (configuration not stated) | -2.93%
O=C(c1ccc(-n2cnnc2)cc1)N1CCCC(n2ccnc2)C1 (configuration not stated) | -10.7%
c1ccc(-n2ncc(CNCC3CCCN3c3cccnn3)n2)cc1 (configuration not stated) | -6.71%
O=C(c1ccoc1)N1CCC2(CC1)COC(COCc1ccccn1)C2 (configuration not stated) | -138%
CC(O)CC(C)(C)CNC(=O)NCc1cccc(-n2ccnc2)c1 (configuration not stated) | -3.34%
OCCNc1nccc(-c2c[nH]nc2-c2ccncc2)n1 | -9.52%
CCC(=O)Nc1nnc(CCOc2ccccc2OC)s1 | 2.38%
CC(C)=CCC1(CO)CCCN(Cc2nccs2)C1 (configuration not stated) | -1.23%
O=C1CC2(CCN(Cc3ccc(-c4ccn[nH]4)s3)CC2)CN1 | -137%
Cn1cc(-c2nc(CN3CCCCC3Cn3cncn3)cs2)cn1 (configuration not stated) | -17.4%
CCCc1n[nH]c(C2CN(C(=O)c3cc4c(s3)CCC4)CCO2)n1 (configuration not stated) | -10.1%
CC(C)c1cc(C(=O)NCCCN(C)C)nc(N2CCCC2)n1 | 8.49%
Cn1cccc1C(=O)N1CCn2cc(CNC(=O)CC3CC3)nc2C1 | 3.11%
CCCc1cc(C(=O)N2CC(c3ccncc3)C2)ccn1 | 2.36%
CCc1noc(CS(=O)(=O)Cc2nc(Cc3ccccc3)no2)n1 | 5.45%
Cc1cc(CN(C)C(=O)NCc2ccco2)no1 | 1.58%

Source: ChEMBL document CHEMBL4513216, “Probing the Open Global Health Chemical Diversity Library for Multistage-Active Starting Points for Next-Generation Antimalarials” (ACS Infect Dis, 2020)
